Assay results from ChEMBL document CHEMBL1123382, “Potential tumor- or organ-imaging agents. 27. Polyiodinated 1,3-disubstituted and 1,2,3-trisubstituted triacylglycerols” (J Med Chem, 1986).
Where “and” joins values, the source holds several entries; their conditions need not be identical. Identical values can stand only once.

Legend:
[1] = system: Rattus norvegicus; test: Liver radioactivity after iv administration of compound (24 h) in rats; type: functional, organism-based
Outline: (§1)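 Rats (3-5 per time point) dosed iv with about 5-30 μCi (9-83 μg) of 125I-labeled compound in saline containing Tween-20. Killed by exsanguination under ether at 5 min, 30 min or 24 h. Liver removed, minced, blotted and counted. Values are % administered dose per organ, based on each animal's actual liver weight, ± SEM.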

[2] = system: Rattus norvegicus; test: Biodistribution in Rat heart after 24 hours of iv administration; per g of tissue; type: ADME, organism-based; settings: in vivo
Outline: (§2)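 125I-labeled compound solubilized in normal saline with Tween-20 and given iv to rats, about 5-30 μCi (9-83 μg) per animal. Three to five rats per time point. Rats killed by exsanguination under ether anesthesia at 5 min, 30 min or 24 h. Organs minced, blotted free of blood and counted for radioiodine. Lines with "per g" are % administered dose per gram ± SEM.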

[3] = system: Rattus norvegicus; test: (§3) Biodistribution in Rat liver after 30 minutes of iv administration; per g of tissue; type: ADME, organism-based; settings: in vivo, 0.5 h; outline: as §2
[4] = system: Rattus norvegicus; test: Biodistribution in Rat blood after 30 minutes of iv administration; per g of tissue; type: ADME, organism-based; settings: in vivo, 0.5 h; outline: as §2
[5] = system: Rattus norvegicus; test: Compound was evaluated for the lipid soluble radioactivity extracted from rat plasma at 0.5 hr after intravenous administration.; type: functional
Outline: (§4)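 Liver and plasma taken 0.5 or 24 h after iv dosing of 125I-labeled compound in rats (n = 3-5). Extracted by a modified Folch procedure; value is % lipid (CHCl3/MeOH)-extractable radioactivity ± SEM. Extracts run on TLC in hexane/ethyl acetate 5:2 against unlabeled standard, then 1-cm strips counted to give % parent compound.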

[6] = system: Rattus norvegicus; test: Compound was evaluated for the lipid soluble radioactivity extracted from rat plasma at 24 hr after intravenous administration.; type: functional; outline: as §4
[7] = system: Rattus norvegicus; test: Biodistribution in Rat lung after 30 minutes of iv administration; per g of tissue; type: ADME, organism-based; settings: in vivo, 0.5 h; outline: as §2
[8] = system: Rattus norvegicus; test: Compound (125I labeled) was evaluated for the total radioactivity in stacking gel 5 min after intravenous administration.; type: functional
Outline: (§5)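 Rat plasma taken 5 or 30 min after iv dosing of 125I-labeled compound (saline/Tween-20) and run on polyacrylamide gel electrophoresis. Gels sectioned and each section gamma-counted. Radioactivity in each band (stacking gel, lipoproteins, albumin, below-albumin) is given as % of total radioactivity applied to the gel.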

[9] = system: Rattus norvegicus; test: Biodistribution in Rat blood after 5 minutes of iv administration; per g of tissue; type: ADME, organism-based; settings: in vivo; outline: as §2
[10] = system: Rattus norvegicus; test: Compound (125I labeled) was evaluated for the total radioactivity in albumin at 30 min after intravenous administration.; type: functional; parameters: concentration or dose not given beside the values; outline: as §5
[11] = system: Rattus norvegicus; test: Evaluated for the total radioactivity in below albumin at 30 min after intravenous administration.; type: functional; outline: as §5
[12] = system: Rattus norvegicus; test: Biodistribution in Rat lung after 24 hours of iv administration; per g of tissue; type: ADME, organism-based; settings: in vivo; outline: as §2
[13] = system: Rattus norvegicus; test: Biodistribution in Rat blood after 24 hours of iv administration; per g of tissue; type: ADME, organism-based; settings: in vivo; outline: as §2
[14] = system: Rattus norvegicus; test: Liver radioactivity after iv administration of compound (30 min) in rats; type: functional, organism-based; outline: as §1
[15] = system: Rattus norvegicus; test: as §3; type: ADME, organism-based; settings: in vivo, 0.5 h; outline: as §2; remark: listed apart in the source
[16] = system: Rattus norvegicus; test: Biodistribution in Rat heart after 5 minutes of iv administration; per g of tissue; type: ADME, organism-based; settings: in vivo; outline: as §2
[17] = system: Rattus norvegicus; test: Compound (125I labeled) was evaluated for the total radioactivity in albumin 5 min after intravenous administration.; type: functional; parameters: concentration or dose not given beside the values; outline: as §5
[18] = system: Rattus norvegicus; test: Liver radioactivity after iv administration of compound (5 min) in rats; type: functional, organism-based; outline: as §1
[19] = system: Rattus norvegicus; test: Biodistribution in Rat liver after 5 minutes of iv administration; per g of tissue; type: ADME, organism-based; settings: in vivo; outline: as §2
[20] = system: Rattus norvegicus; test: Compound (125I labeled)was evaluated for the total radioactivity in low-density lipoprotein 5 min after intravenous administration.; type: functional; outline: as §5
[21] = system: Rattus norvegicus; test: Compound was evaluated for the lipid soluble radioactivity extracted from rat liver at 24 hr after intravenous administration.; type: functional; outline: as §4
[22] = system: Rattus norvegicus; test: Biodistribution in Rat lung after 5 minutes of iv administration; per g of tissue; type: ADME, organism-based; settings: in vivo; outline: as §2
[23] = system: Rattus norvegicus; test: Biodistribution in Rat liver after 24 hours of iv administration; per g of tissue; type: ADME, organism-based; settings: in vivo; outline: as §2
[24] = system: Rattus norvegicus; test: Biodistribution in Rat heart after 30 minutes of iv administration; per g of tissue; type: ADME, organism-based; settings: in vivo, 0.5 h; outline: as §2
[25] = system: Rattus norvegicus; test: Compound (125I labeled) was evaluated for the total radioactivity in high-density lipoprotein, at 30 min after intravenous administration.; type: functional; outline: as §5
[26] = system: Rattus norvegicus; test: Compound was evaluated for the lipid soluble radioactivity extracted from rat liver at 0.5 hr after intravenous administration.; type: functional; outline: as §4
[27] = system: Rattus norvegicus; test: Compound (125I labeled) was evaluated for the total radioactivity in low-density lipoprotein, at 30 min after intravenous administration.; type: functional; outline: as §5
[28] = system: Rattus norvegicus; test: Compound (125I labeled) was evaluated for the total radioactivity in stacking gel at 30 min after intravenous administration.; type: functional; outline: as §5
[29] = system: Rattus norvegicus; test: Compound (125I labeled) was evaluated for the total radioactivity in high-density lipoprotein 5 min after intravenous administration.; type: functional; outline: as §5

CCCCCCCCCCCCCCCC(=O)OC(COC(=O)Cc1c(I)cc(I)c(N)c1I)COC(=O)Cc1c(I)cc(I)c(N)c1I
Radioactivity [1]: 10.3
Biodistribution [2]: 0.05%
Biodistribution [3]: 7.62%
Biodistribution [4]: 2.62%
Extracted [5]: 82.7%
Parent compound [5]: 82.8%
Extracted [6]: 67%
Parent compound [6]: 60.8%
Biodistribution [7]: 0.73%
Total radioactivity [8]: 18.7%
Biodistribution [9]: 4.75%
Total radioactivity [10]: 3.9%
Total radioactivity [11]: 3.2% and 2.4%
Biodistribution [12]: 0.13%
Biodistribution [13]: 0.12%
Radioactivity [14]: 57.2
Biodistribution [15]: 7.62%
Biodistribution [16]: 0.64%
Total radioactivity [17]: 4.5%
Radioactivity [18]: 38.8
Biodistribution [19]: 0.54% and 5.53%
Total radioactivity [20]: 39%
Extracted [21]: 80.1%
Parent compound [21]: 68.8%
Biodistribution [22]: 1.13%
Biodistribution [23]: 0.11% and 1.39%
Biodistribution [24]: 0.32%
Total radioactivity [25]: 42%
Extracted [26]: 90.5%
Parent compound [26]: 89.5%
Total radioactivity [27]: 35.1%
Total radioactivity [28]: 16.6%
Total radioactivity [29]: 34.7%
